ChEMBL document CHEMBL2440064, “Synthesis and biological evaluation of 2-amino-5-aryl-3-benzylthiopyridine scaffold based potent c-Met inhibitors” (Bioorg Med Chem, 2013)
The source made the active and inactive calls. The calls are words filed in the database; no cut-off is given here.

Legend:
[1] = molecular target: Vascular endothelial growth factor receptor 2 (Homo sapiens, UniProt P35968); experiment: Inhibition of KDR (unknown origin) using poly (Glu, Tyr) 4:1 as substrate after 60 mins by ELISA
Outline: (§1)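 ELISA on wells precoated with 20 µg/mL poly(Glu,Tyr)4:1. Purified kinase with 10 µmol/L ATP in 50 mM HEPES pH 7.4, 50 mM MgCl₂, 0.5 mM MnCl₂, 0.2 mM Na₃VO₄, 1 mM DTT; 1% DMSO vehicle. 60 min at 37°C. Phosphotyrosine detected with PY99 antibody, then HRP anti-mouse IgG and o-phenylenediamine/H₂O₂, A490. Inhibition = [1−(A490/A490 control)]×100%; IC50 from curves.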

Ephrin type-B receptor 2 = Ephrin type-B receptor 2 (Homo sapiens, UniProt P29323); experiment: Inhibition of EPHB2 (unknown origin) using poly (Glu, Tyr) 4:1 as substrate after 60 mins by ELISA; outline: as §1
[2] = molecular target: T1, TPR/MET fusion protein (Mus musculus) (UniProt P16056+F6ZDS4); experiment: Inhibition of TPR/Met in mouse NIH3T3 cells assessed as inhibition of p44/42 phosphorylation at 0.08 to 10 uM after 2 hrs by Western blotting analysis; type: cell-based
Outline: (§2)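 Cells grown to exponential phase, treated with compound 2 h at 37°C, lysed in 1× SDS sample buffer, resolved on 10% SDS-PAGE and transferred to nitrocellulose for immunoblotting.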

Ephrin type-A receptor 2 = Ephrin type-A receptor 2 (Homo sapiens, UniProt P29317); experiment: Inhibition of EPHA2 (unknown origin) using poly (Glu, Tyr) 4:1 as substrate after 60 mins by ELISA; outline: as §1
[3] = Clearance in rat at 2 mg/kg, iv and 10 mg/kg, po; type: ADME, organism-based; settings: in vivo
Outline: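 Rat pharmacokinetics after a single intravenous dose (2 mg/kg) and a single oral dose (10 mg/kg).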

[4] = molecular target: Tyrosine-protein kinase receptor TYRO3 (Homo sapiens, UniProt Q06418); experiment: Inhibition of TYRO3 (unknown origin) using poly (Glu, Tyr) 4:1 as substrate after 60 mins by ELISA; outline: as §1
[5] = molecular target: T2, Hepatocyte growth factor receptor (Homo sapiens, UniProt P08581); experiment: Inhibition of c-Met in gefitinib-resistant human HCC827 cells assessed as inhibition of AKT phosphorylation at 0.5 uM after 2 hrs by Western blotting analysis in presence of gefitinib; type: cell-based; outline: as §2
SNU-5 = experiment: Antiproliferative activity against human SNU5 cells after 72 hrs; settings: SNU-5, 72 h
NCI-H661 = experiment: Antiproliferative activity against human NCI-H661 cells after 72 hrs; settings: NCI-H661, 72 h
[6] = molecular target: Fibroblast growth factor receptor 1 (Homo sapiens, UniProt P11362); experiment: Inhibition of FGFR1 (unknown origin) using poly (Glu, Tyr) 4:1 as substrate after 60 mins by ELISA; outline: as §1
[7] = molecular target: Hepatocyte growth factor receptor (Canis lupus familiaris) (UniProt Q75ZY9); experiment: Inhibition of c-Met in MDCK cells assessed as HGF-induced cell motility at 0.3 to 3 uM after 1 to 10 hrs by wound-healing assay; type: cell-based
Outline: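 MDCK monolayers in 12-well plates, pre-incubated 30 min serum-free. Scratch wound made with micropipette and washed, then compound added with or without 50 ng/mL recombinant human HGF at 37°C. Phase-contrast images at 0 and 10 h.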

SK-MEL-28 = experiment: Antiproliferative activity against human SK-MEL-28 cells after 72 hrs; settings: SK-MEL-28, 72 h
[8] = molecular target: Tyrosine-protein kinase receptor UFO (Homo sapiens, UniProt P30530); experiment: Inhibition of AXL (unknown origin) using poly (Glu, Tyr) 4:1 as substrate after 60 mins by ELISA; outline: as §1
[9] = molecular target: T2, Hepatocyte growth factor receptor; experiment: Inhibition of c-Met in human MKN45 cells assessed as inhibition of p44/42 phosphorylation at 0.16 to 20 uM after 2 hrs by Western blotting analysis; type: cell-based; settings: MKN-45; outline: as §2
[10] = Oral bioavailability in rat at 10 mg/kg; type: ADME, organism-based; settings: in vivo
Outline: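 Rats given a single iv dose (2 mg/kg) or a single po dose (10 mg/kg).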

[11] = molecular target: T2, Hepatocyte growth factor receptor; experiment: Inhibition of c-Met phosphorylation in human SNU5 cells after 2 hrs by Western blotting analysis; type: cell-based; settings: SNU-5
Outline: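 Cells grown under regular conditions to exponential phase, exposed to compound at indicated concentrations for 2 h at 37°C, lysed in 1× SDS sample buffer. Lysates resolved on 10% SDS-PAGE and transferred to nitrocellulose for immunoblotting.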

[12] = molecular target: Epidermal growth factor receptor (Homo sapiens, UniProt P00533); settings: HCC827, at 0.5 µM
SK-OV-3 = experiment: Antiproliferative activity against human SKOV3 cells after 72 hrs; settings: SK-OV-3, 72 h
[13] = molecular target: T2, Hepatocyte growth factor receptor; experiment: Inhibition of c-Met in gefitinib-resistant human HCC827 cells assessed as inhibition of p44/42 phosphorylation at 0.5 uM after 2 hrs by Western blotting analysis; type: cell-based; outline: as §2
[14] = molecular target: Mast/stem cell growth factor receptor Kit (Homo sapiens, UniProt P10721); experiment: Inhibition of c-kit (unknown origin) using poly (Glu, Tyr) 4:1 as substrate after 60 mins by ELISA
Outline: (§3)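 Purified kinase incubated with 10 µmol/L ATP in wells pre-coated with 20 µg/mL poly(Glu,Tyr)4:1. Reaction ran 60 min at 37°C. Phosphotyrosine detected with PY99 antibody, then HRP anti-mouse IgG and o-phenylenediamine/H₂O₂, read at 490 nm. IC50 taken from inhibition curves.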

NCI-H441 = experiment: Antiproliferative activity against human NCI-H441 cells after 72 hrs; settings: NCI-H441, 72 h
[15] = molecular target: T2, Hepatocyte growth factor receptor; experiment: Competitive inhibition of c-Met (unknown origin) at 1.3 to 160 uM by Lineweaver-Burk plot analysis in presence of ATP
Outline: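 ATP-competition version of the poly(Glu,Tyr)4:1 ELISA kinase assay (60 min, 37°C, PY99 antibody detection, A490) run at various ATP concentrations; Lineweaver-Burk plot constructed.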

[16] = molecular target: T1, TPR/MET fusion protein (Mus musculus); experiment: Inhibition of TPR/Met phosphorylation in mouse BAF3 cells after 2 hrs by Western blotting analysis; type: cell-based; outline: as §2
BaF3 = experiment: Induction of cell cycle arrest in mouse BAF3 cells expressing TPR/Met fusion protein assessed as accumulation at G1 phase at 1 uM after 24 hrs by propidium iodide staining-based FACS analysis (reference value: 26.6%); type: functional
[17] = molecular target: Vascular endothelial growth factor receptor 1 (Homo sapiens, UniProt P17948); experiment: Inhibition of FLT1 (unknown origin) using poly (Glu, Tyr) 4:1 as substrate after 60 mins by ELISA; outline: as §1
[18] = molecular target: Tyrosine-protein kinase ABL1 (Homo sapiens, UniProt P00519); experiment: Inhibition of Abl (unknown origin) using poly (Glu, Tyr) 4:1 as substrate after 60 mins by ELISA; outline: as §1
[19] = molecular target: Macrophage-stimulating protein receptor (Homo sapiens, UniProt Q04912); experiment: Inhibition of RON (unknown origin) using poly (Glu, Tyr) 4:1 as substrate after 60 mins by ELISA; outline: as §1
[20] = molecular target: Proto-oncogene tyrosine-protein kinase Src (Homo sapiens, UniProt P12931); experiment: Inhibition of c-Src (unknown origin) using poly (Glu, Tyr) 4:1 as substrate after 60 mins by ELISA; outline: as §3

T2 sequence (P08581 whole entry): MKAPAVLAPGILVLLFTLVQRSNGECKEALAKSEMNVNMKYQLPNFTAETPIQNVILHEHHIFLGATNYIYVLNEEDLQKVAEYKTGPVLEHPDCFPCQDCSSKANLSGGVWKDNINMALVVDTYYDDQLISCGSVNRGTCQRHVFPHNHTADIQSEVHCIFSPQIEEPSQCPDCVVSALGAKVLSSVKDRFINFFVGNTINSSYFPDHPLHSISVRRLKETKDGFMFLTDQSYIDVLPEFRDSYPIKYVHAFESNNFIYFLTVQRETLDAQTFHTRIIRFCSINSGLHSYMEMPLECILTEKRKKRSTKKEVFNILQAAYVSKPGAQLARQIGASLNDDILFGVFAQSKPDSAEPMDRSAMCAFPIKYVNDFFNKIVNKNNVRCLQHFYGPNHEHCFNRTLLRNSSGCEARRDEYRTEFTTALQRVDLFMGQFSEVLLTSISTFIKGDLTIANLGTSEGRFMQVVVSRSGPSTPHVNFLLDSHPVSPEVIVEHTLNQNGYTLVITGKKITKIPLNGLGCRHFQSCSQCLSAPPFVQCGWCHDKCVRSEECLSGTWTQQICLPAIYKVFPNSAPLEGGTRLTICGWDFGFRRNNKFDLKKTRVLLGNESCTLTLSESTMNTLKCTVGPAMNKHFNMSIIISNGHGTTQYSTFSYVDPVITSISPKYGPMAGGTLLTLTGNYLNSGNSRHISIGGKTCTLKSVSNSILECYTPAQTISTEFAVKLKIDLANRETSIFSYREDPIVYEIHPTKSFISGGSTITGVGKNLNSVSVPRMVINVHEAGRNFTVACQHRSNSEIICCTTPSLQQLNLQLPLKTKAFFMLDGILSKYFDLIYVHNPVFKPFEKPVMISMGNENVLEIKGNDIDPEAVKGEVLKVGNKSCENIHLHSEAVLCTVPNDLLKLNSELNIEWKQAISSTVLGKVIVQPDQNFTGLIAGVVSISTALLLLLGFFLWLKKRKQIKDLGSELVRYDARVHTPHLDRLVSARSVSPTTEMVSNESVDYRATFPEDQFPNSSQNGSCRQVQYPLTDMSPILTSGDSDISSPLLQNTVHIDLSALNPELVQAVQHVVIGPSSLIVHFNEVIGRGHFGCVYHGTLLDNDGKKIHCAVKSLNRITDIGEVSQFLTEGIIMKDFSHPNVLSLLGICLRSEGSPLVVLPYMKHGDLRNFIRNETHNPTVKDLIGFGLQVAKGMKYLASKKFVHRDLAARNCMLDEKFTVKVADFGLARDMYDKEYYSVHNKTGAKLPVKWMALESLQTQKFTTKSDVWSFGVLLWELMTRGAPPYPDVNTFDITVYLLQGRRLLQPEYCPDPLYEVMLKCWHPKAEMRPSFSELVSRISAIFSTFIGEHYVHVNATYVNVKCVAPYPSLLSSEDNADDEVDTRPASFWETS
T1 sequence (F6ZDS4 whole entry partner, the tested form may be a part): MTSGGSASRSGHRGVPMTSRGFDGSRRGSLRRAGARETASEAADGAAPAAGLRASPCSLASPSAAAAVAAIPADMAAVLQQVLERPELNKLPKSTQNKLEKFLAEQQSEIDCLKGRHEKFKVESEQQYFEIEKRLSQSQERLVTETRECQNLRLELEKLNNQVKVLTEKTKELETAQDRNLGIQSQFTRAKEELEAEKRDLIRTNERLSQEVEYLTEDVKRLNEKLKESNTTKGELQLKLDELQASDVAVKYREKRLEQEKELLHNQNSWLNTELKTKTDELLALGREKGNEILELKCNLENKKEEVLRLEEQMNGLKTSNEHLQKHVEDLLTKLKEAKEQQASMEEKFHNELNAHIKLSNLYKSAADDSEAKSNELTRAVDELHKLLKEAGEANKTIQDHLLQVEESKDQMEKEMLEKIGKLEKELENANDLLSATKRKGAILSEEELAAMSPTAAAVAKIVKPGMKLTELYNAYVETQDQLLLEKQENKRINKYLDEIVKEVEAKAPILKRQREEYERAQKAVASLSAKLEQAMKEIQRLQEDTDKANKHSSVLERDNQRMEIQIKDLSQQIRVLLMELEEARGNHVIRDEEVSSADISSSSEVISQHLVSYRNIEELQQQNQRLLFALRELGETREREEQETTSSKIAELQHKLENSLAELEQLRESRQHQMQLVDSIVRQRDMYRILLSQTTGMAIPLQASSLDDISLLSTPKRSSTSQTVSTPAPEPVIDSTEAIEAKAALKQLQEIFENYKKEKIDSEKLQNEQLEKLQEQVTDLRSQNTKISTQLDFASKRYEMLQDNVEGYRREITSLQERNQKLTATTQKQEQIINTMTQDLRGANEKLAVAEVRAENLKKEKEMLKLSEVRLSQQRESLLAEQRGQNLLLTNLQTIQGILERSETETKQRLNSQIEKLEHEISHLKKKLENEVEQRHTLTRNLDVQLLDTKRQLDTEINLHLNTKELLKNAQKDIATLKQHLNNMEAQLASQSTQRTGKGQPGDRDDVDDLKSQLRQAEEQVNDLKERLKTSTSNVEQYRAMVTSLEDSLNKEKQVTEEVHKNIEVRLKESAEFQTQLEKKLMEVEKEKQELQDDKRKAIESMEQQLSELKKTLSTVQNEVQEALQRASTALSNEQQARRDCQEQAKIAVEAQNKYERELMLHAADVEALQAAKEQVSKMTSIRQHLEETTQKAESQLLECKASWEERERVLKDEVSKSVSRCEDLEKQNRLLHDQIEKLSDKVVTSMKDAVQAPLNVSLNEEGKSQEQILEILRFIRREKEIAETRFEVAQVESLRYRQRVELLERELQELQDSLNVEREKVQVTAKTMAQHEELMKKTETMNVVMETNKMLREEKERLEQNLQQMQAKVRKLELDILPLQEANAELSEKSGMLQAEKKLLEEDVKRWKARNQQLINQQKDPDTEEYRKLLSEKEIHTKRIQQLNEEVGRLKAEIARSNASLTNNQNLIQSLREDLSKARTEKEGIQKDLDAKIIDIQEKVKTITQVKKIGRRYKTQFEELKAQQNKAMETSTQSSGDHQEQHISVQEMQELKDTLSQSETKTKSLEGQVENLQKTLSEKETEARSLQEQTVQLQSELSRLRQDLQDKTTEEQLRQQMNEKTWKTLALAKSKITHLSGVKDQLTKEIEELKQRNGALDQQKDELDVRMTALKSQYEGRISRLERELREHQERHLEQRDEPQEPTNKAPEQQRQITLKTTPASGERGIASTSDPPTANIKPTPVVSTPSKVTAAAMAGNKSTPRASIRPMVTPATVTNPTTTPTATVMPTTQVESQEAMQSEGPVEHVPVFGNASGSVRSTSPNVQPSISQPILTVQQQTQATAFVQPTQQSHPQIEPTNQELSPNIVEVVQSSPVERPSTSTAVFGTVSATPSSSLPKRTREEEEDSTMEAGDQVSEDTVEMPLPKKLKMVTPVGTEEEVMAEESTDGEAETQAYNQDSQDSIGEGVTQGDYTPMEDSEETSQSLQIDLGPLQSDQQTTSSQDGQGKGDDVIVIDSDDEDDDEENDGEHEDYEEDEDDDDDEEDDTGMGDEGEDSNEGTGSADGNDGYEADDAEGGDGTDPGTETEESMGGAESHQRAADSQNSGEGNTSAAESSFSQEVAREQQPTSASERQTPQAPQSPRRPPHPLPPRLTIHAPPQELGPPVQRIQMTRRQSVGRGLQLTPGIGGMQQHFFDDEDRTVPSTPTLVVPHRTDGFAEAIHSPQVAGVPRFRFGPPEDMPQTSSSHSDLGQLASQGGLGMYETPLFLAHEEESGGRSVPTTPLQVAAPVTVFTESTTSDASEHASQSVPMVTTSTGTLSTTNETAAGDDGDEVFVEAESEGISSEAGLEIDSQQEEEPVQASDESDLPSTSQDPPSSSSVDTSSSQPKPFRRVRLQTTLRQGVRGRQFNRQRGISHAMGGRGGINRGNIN
T1 sequence (P16056 25-1379 limits assumed): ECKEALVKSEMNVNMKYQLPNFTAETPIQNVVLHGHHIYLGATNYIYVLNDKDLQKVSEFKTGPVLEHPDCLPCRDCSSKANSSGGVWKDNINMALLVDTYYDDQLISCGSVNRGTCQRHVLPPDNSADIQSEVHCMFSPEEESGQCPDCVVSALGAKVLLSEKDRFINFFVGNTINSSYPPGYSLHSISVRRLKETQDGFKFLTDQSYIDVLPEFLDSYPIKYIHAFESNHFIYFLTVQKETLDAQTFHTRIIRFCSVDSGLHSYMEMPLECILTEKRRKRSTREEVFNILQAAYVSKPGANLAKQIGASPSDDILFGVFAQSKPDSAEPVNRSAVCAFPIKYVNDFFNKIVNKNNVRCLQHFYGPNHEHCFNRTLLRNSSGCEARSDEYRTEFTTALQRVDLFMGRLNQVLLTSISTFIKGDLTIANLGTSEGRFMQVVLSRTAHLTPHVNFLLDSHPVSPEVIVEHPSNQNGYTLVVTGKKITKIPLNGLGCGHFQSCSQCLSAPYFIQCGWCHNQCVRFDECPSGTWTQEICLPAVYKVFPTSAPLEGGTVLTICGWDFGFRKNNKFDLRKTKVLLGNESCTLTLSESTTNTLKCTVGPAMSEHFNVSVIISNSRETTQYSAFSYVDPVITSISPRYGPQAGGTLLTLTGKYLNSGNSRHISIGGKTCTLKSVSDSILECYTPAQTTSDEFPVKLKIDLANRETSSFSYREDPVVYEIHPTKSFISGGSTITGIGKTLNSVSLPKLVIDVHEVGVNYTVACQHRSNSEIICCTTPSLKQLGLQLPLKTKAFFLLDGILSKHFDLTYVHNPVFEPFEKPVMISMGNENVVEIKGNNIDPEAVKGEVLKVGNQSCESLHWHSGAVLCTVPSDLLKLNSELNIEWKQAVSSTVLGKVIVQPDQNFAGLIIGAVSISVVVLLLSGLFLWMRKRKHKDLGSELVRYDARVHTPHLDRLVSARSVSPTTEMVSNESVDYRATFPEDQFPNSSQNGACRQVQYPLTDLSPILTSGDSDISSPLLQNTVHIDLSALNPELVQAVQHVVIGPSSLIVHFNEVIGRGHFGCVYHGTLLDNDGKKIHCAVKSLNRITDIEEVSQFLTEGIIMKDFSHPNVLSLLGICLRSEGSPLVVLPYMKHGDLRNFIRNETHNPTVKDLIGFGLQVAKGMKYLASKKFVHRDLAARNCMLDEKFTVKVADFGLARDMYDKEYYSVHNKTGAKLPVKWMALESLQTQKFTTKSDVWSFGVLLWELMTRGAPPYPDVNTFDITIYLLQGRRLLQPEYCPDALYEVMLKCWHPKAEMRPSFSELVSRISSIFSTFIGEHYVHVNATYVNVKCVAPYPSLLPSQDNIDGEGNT

IC50 [1]: > 1000 nM
IC50 (Ephrin type-B receptor 2): > 1000 nM
inhibition [2]: Active
IC50 (Ephrin type-A receptor 2): > 1000 nM
clearance [3]: 53 mL/min/kg
IC50 [4]: > 1000 nM
inhibition [5]: Active
IC50 (SNU-5): 190 nM
IC50 (NCI-H661): 16200 nM
IC50 [6]: > 1000 nM
inhibition [7]: Active
IC50 (SK-MEL-28): 9310 nM
IC50 [8]: 446 nM
inhibition [9]: Active
bioavailability [10]: 12.8%
inhibition [11]: Dose-dependent effect
inhibition [12]: Active
IC50 (SK-OV-3): 12700 nM
inhibition [13]: inactive
IC50 [14]: > 1000 nM
IC50 (NCI-H441): 15500 nM
inhibition [15]: Active
inhibition [16]: Dose-dependent effect
IC50 [17]: > 1000 nM
IC50 [18]: > 1000 nM
IC50 [19]: 336 nM
IC50 [20]: > 1000 nM
SMILES: C[C@@H](Sc1cc(-c2cnn(C3CCNCC3)c2)cnc1N)c1c(Cl)ccc(F)c1Cl
Activity (BaF3): 69.6%
